Active and inactive are the calls of the source.
Tests used:
[1] = system: Mus musculus; assay: Antiparkinson activity in albino CD-1 mouse assessed as inhibition of oxotremorine-induced hypothermia at 40 mg/kg, ip; type: functional, organism-based; set-up: dose 40 mg/kg
In short: (§1)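 Five male CD-1 mice per group were pretreated ip with saline or compound 60-90 min before oxotremorine 1.0 mg/kg ip. Oxotremorine-induced hypothermia or salivation was then assessed.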

[2] = system: Mus musculus; assay: Antiparkinson activity in albino CD-1 mouse assessed as inhibition of oxotremorine-induced salivation at 100 mg/kg, ip; type: functional; set-up: scale not given: the % may be the effect or the level left; in short: as §1
[3] = system: Mus musculus; assay: Analgetic activity in albino CD-1 mouse assessed as inhibition of thermally-induced pain at 20 to 40 mg/kg, ip relative to control; type: functional; set-up: scale not given: the % may be the effect or the level left; conditions: dose mg/kg 20-40; route intraperitoneal
In short: (§2)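 Male albino CD-1 mice (18-25 g) were given compound ip in distilled water and tested 60-90 min later on a hot wire analgetic apparatus at 50°. Reaction times were compared with saline-pretreated controls. Each point used 5 treated and 20 control mice and is reported as mean ± SEM in seconds. Statistics were analysis of variance followed by t test or Mann-Whitney U.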

[4] = system: Mus musculus; assay: Anticonvulsant activity in albino CD-1 mouse assessed as protection against pentylenetetrazol-induced tonic seizure ratio at 40 mg/kg, ip administered 60 to 90 mins before pentylenetetrazol challenge relative to control; type: functional; conditions: route intraperitoneal
In short: (§3)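 Male CD-1 mice (18-25 g), 8-10 per group, received saline (1 ml/100 g) or compound (40 mg/kg) ip 60-90 min before seizure induction. Seizures were induced by iv infusion of 0.5% pentylenetetrazole solution. The minimal (clonic) and maximal (tonic) seizure thresholds were determined.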

[5] = system: Mus musculus; assay: Anticonvulsant activity in albino CD-1 mouse assessed as protection against pentylenetetrazol-induced clonic seizure ratio at 40 mg/kg, ip administered 60 to 90 mins before pentylenetetrazol challenge relative to control; type: functional; conditions: route intraperitoneal; in short: as §3
[6] = system: Mus musculus; assay: Acute toxicity in ip dosed albino CD-1 mouse assessed as mortality after 2 to 3 hrs; type: organism-based; conditions: in vivo
[7] = system: Ileum; assay: Antispasmodic activity in guinea pig ileum assessed as inhibition of histamine-induced contraction at 10^-8 to 10^-6 M; type: functional, tissue-based; conditions: Cavia porcellus
In short: (§4)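 Isolated guinea pig ileum (both sexes) was suspended in Krebs' solution at 37 ± 0.5°, gassed with 95% O2-5% CO2. Antihistaminic, anticholinergic and nonselective antispasmodic activity were measured.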

[8] = system: Mus musculus; assay: Antiparkinson activity in albino CD-1 mouse assessed as inhibition of oxotremorine-induced diarrhea, and tremors at 5 to 40 mg/kg, ip; type: functional, organism-based
[9] = system: Ileum; assay: Antispasmodic activity in guinea pig ileum assessed as inhibition of acetylcholine-induced contraction at 10^-8 to 10^-6 M; type: functional, tissue-based; conditions: Cavia porcellus; in short: as §4
[10] = Acute toxicity in ip dosed albino CD-1 mouse after 24 hrs; type: organism-based; conditions: in vivo
In short: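 Male albino CD-1 mice (18-25 g), groups of eight. Each mouse got a single ip injection of compound dissolved in distilled water. Lethality was scored 24 hr after dosing. LD50 was calculated with 95% confidence limits by the Litchfield and Wilcoxon method.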

[11] = system: Mus musculus; assay: Neuromuscular blocking activity in albino CD-1 mouse up to 20 mg/kg, ip; type: organism-based; set-up: dose 20 mg/kg, route intraperitoneal; conditions: in vivo
In short: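 Male CD-1 mice were dosed ip in distilled water and tested 60-90 min later. Neuromuscular blockade was judged by ability to remain on a wire mesh screen inclined at 60°.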

[12] = system: Mus musculus; assay: Analgetic activity in albino CD-1 mouse assessed as inhibition of thermally-induced pain at 10 to 15 mg/kg, ip relative to control; type: functional; conditions: dose mg/kg 10-15; route intraperitoneal; in short: as §2
[13] = system: Mus musculus; assay: Antidepressant activity in albino CD-1 mouse assessed as inhibition of reserpine-induced sedation up to 40 mg/kg, ip; type: functional, organism-based; set-up: dose 40 mg/kg
In short: (§5)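 CD-1 male mice were dosed ip in distilled water 60-90 min before challenge with reserpine (4 mg/kg ip). Hypothermia, sedation and ptosis were assessed. Rectal temperature was taken with a tele-thermometer fitted with a small-animal probe.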

[14] = system: Mus musculus; assay: Antipsychotic activity in ip dosed albino CD-1 mouse assessed as spontaneous motor activity for 15 mins intervals for 2 hrs by conditioned avoidance test; type: functional; conditions: for ED50: CD-1, ip
[15] = system: Mus musculus; assay: Analgetic activity in albino CD-1 mouse assessed as inhibition of thermally-induced pain at 10 to 20 mg/kg, ip; type: functional, organism-based; in short: as §2
[16] = system: Mus musculus; assay: Antiparkinson activity in ip dosed albino CD-1 mouse assessed as inhibition of oxotremorine-induced diarrhea, and tremors; type: functional, organism-based
[17] = system: Ileum; assay: Antispasmodic activity in guinea pig ileum assessed as inhibition of barium chloride-induced spasm at 5 x 10^-7 M; type: functional; conditions: Cavia porcellus; in short: as §4
[18] = Neurotoxicity against ip dosed albino CD-1 mouse by rotarod test; type: toxicity, organism-based; conditions: in vivo
In short: (§6)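 Male CD-1 mice (18-25 g), five per group, were dosed ip in distilled water. The endpoint was failure to stay for 1 min on a horizontal rod rotating at 6 rpm. Time of peak effect was determined on the rod, and TD50 was measured at that time. TD50 is given with 95% confidence limits by Litchfield-Wilcoxon.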

[19] = system: Mus musculus; assay: Neurotoxicity against ip dosed albino CD-1 mouse assessed as time of peak effect by rotarod test; type: toxicity, organism-based; conditions: in vivo; in short: as §6
[20] = system: Mus musculus; assay: Antidepressant activity in albino CD-1 mouse assessed as inhibition of reserpine-induced hypothermia up to 40 mg/kg, ip; type: functional, organism-based; set-up: dose 40 mg/kg; in short: as §5
[21] = system: Mus musculus; assay: Toxicity in albino CD-1 mouse assessed as reduction of rectal temperature at 40 mg/kg, ip; type: organism-based; set-up: dose 40 mg/kg, route intraperitoneal; conditions: in vivo
In short: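 Rectal temperature of male CD-1 mice was recorded by tele-thermometer with a small-animal probe at time of peak activity (60-90 min) after 40 mg/kg ip in distilled water.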

[22] = system: Mus musculus; assay: Toxicity in ip dosed albino CD-1 mouse assessed as muscle weakness and flaccidity; type: organism-based, Muscle tissue; conditions: in vivo
[23] = system: Mus musculus; assay: Antidepressant activity in albino CD-1 mouse assessed as potentiation of L-dopa-induced effect up to 40 mg/kg, ip; type: functional, organism-based; set-up: dose 40 mg/kg
In short: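 Compound was given ip in distilled water to male CD-1 mice. Potentiation of stimulation induced by L-Dopa (100 mg/kg ip) was assessed.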

[24] = system: Mus musculus; assay: Antidepressant activity in albino CD-1 mouse assessed as inhibition of reserpine-induced ptosis up to 40 mg/kg, ip; type: functional, organism-based; set-up: dose 40 mg/kg; in short: as §5
[25] = system: Mus musculus; assay: Antiparkinson activity in albino CD-1 mouse assessed as inhibition of oxotremorine-induced diarrhea, and tremors at 20 to 40 mg/kg, ip; type: functional; set-up: scale not given: the % may be the effect or the level left; conditions: dose mg/kg 20-40; route intraperitoneal
[26] = system: Mus musculus; assay: Analgetic activity in albino CD-1 mouse assessed as inhibition of thermally-induced pain at 5 mg/kg, ip; type: functional, organism-based; set-up: dose 5 mg/kg; in short: as §2
[27] = system: Mus musculus; assay: Antiparkinson activity in albino CD-1 mouse assessed as inhibition of oxotremorine-induced diarrhea, and tremors at 5 mg/kg, ip; type: functional; set-up: scale not given: the % may be the effect or the level left; conditions: route intraperitoneal

| Compound | Activity [1] | Activity [3] [%] | Ratio [4] | Ratio [5] | Activity [6] | inhibition [7] | Activity [8] | inhibition [9] | LD50 at 24 h [10] [mg/kg] | Activity [11] | fold change (FC) [12] | Activity [13] | Activity [14] | ED50 [14] [mg/kg] | Activity [15] | Activity [16] | inhibition at 0.5 µM [17] [%] | TD50 [18] [mg/kg] | Time [19] [min] | Activity [20] | also measured |
| --- | --- | --- | --- | --- | --- | --- | --- | --- | --- | --- | --- | --- | --- | --- | --- | --- | --- | --- | --- | --- | --- |
| CCN(C)[C@H]1CCN([C@@H]2Cc3ccccc3Sc3ccc(Cl)cc32)C1 | inactive | 23 | 1 | 1.27 | Toxic | Active | Active | Active | 177 | Non-toxic | 1.5 | inactive | Dose-dependent effect | 12 | Active | Dose-dependent effect | 40 | 12.5 | 60 | inactive | Activity ([2]; route intraperitoneal): 27%; T [21]: 5.1 °C; Activity [22]: Toxic; Activity [23]: inactive; Activity [24]: inactive |
| CCN(C)[C@H]1CCN([C@H]2Cc3ccccc3Sc3ccc(Cl)cc32)C1 | inactive | 23 | 0.93 | 1.16 | Toxic | Active | Active | Active | 175 | Non-toxic | 1.5 | inactive | Dose-dependent effect | 6.8 | Active | Dose-dependent effect | 40 | 6.2 | 60 | inactive | Activity [2]: inactive; Activity [25]: 93%; Activity [26]: Active; Activity [27]: 60%; T [21]: 5.1 °C; Activity [22]: Toxic; Activity [23]: inactive; Activity [24]: inactive |
| CCN(C)[C@@H]1CCN([C@@H]2Cc3ccccc3Sc3ccc(Cl)cc32)C1 | inactive | 23 | 0.75 | 1.08 | Toxic | Active | Active | Active | 217 | Non-toxic | 1.5 | inactive | Dose-dependent effect | 6.4 | Active | Dose-dependent effect | 40 | 6.4 | 60 | inactive | Activity ([2]; route intraperitoneal): 60%; Activity [25]: 93%; Activity [26]: Active; Activity [27]: 60%; T [21]: 5.1 °C; Activity [22]: Toxic; Activity [23]: inactive; Activity [24]: inactive |
| CCN(C)[C@@H]1CCN([C@H]2Cc3ccccc3Sc3ccc(Cl)cc32)C1 | inactive | 23 | 0.73 | 1.24 | Toxic | Active | Active | Active | 186 | Non-toxic | 1.5 | inactive | Dose-dependent effect | 12 | Active | Dose-dependent effect | 40 | 13.6 | 60 | inactive | Activity [2]: inactive; T [21]: 5.1 °C; Activity [22]: Toxic; Activity [23]: inactive; Activity [24]: inactive |
